Results published in ChEMBL document CHEMBL4330096, “Discovery of potent and selective 5-azaindazole inhibitors of leucine-rich repeat kinase 2 (LRRK2) - Part 1” (Bioorg Med Chem Lett, 2019).

Key:
[1] = molecular target: Tyrosine-protein kinase SYK (Homo sapiens) (UniProt P43405); assay: Inhibition of SYK (unknown origin) at 10 uM relative to control
Procedure, shortened: (§1)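 Single-concentration screen across a panel of 59 protein kinases, with each compound tested at one fixed concentration. The read-out is residual kinase activity relative to control. Panel results are also condensed into a rescaled geometric mean (RGM) selectivity score.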

[2] = molecular target: Mitogen-activated protein kinase 14 (Homo sapiens) (UniProt Q16539); assay: Inhibition of p38a MAPK (unknown origin) at 10 uM relative to control; procedure, shortened: as §1
[3] = molecular target: MAP/microtubule affinity-regulating kinase 3 (Homo sapiens) (UniProt P27448); assay: Inhibition of MARK3 (unknown origin) at 10 uM relative to control
Procedure, shortened: (§2)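 Single-concentration screen of each compound against a 59-protein-kinase panel, run at 10 µM or 1 µM. Activity relative to control is shown as a heat map across the panel.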

[4] = molecular target: Serine/threonine-protein kinase Nek6 (Homo sapiens) (UniProt Q9HC98); assay: Inhibition of NEK6 (unknown origin) at 10 uM relative to control; procedure, shortened: as §2
[5] = molecular target: MAP kinase-interacting serine/threonine-protein kinase 2 (Homo sapiens) (UniProt Q9HBH9); assay: Inhibition of MNK2 (unknown origin) at 10 uM relative to control; procedure, shortened: as §2
[6] = organism: Homo sapiens; assay: Inhibition of VEGFR (unknown origin) at 10 uM relative to control; procedure, shortened: as §1
[7] = molecular target: Casein kinase I (Homo sapiens) (UniProt Q9HCP0+P78368+P48730+P49674+P48729); assay: Inhibition of CK1 (unknown origin) at 1 uM relative to control; type: protein assay
Procedure, shortened: (§3)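 Single-point screen of each compound against a panel of 59 protein kinases, at 1 or 10 μM. The panel data are also summarised as a rescaled geometric mean selectivity score.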

[8] = molecular target: Insulin-like growth factor 1 receptor (Homo sapiens) (UniProt P08069); assay: Inhibition of IGF1R (unknown origin) at 1 uM relative to control; procedure, shortened: as §3
[9] = molecular target: 3-phosphoinositide-dependent protein kinase 1 (Homo sapiens) (UniProt O15530); assay: Inhibition of PDK1 (unknown origin) at 1 uM relative to control
[10] = molecular target: Serine/threonine-protein kinase PLK1 (Homo sapiens) (UniProt P53350); assay: Inhibition of PLK1 (unknown origin) at 1 uM relative to control; procedure, shortened: as §2
[11] = molecular target: Aurora kinase B (Homo sapiens) (UniProt Q96GD4); assay: Inhibition of Aurora B (unknown origin) at 1 uM relative to control; procedure, shortened: as §3
[12] = molecular target: Mitogen-activated protein kinase 14 (Homo sapiens) (UniProt Q16539); assay: Inhibition of p38a MAPK (unknown origin) at 1 uM relative to control; procedure, shortened: as §1
[13] = molecular target: Serine/threonine-protein kinase Nek6 (Homo sapiens) (UniProt Q9HC98); assay: Inhibition of NEK6 (unknown origin) at 1 uM relative to control; procedure, shortened: as §2
[14] = molecular target: T1, Serine/threonine-protein kinase D1 (Homo sapiens) (UniProt Q15139); assay: Inhibition of PKD1 (unknown origin) at 1 uM relative to control; procedure, shortened: as §2
T1 sequence (whole entry): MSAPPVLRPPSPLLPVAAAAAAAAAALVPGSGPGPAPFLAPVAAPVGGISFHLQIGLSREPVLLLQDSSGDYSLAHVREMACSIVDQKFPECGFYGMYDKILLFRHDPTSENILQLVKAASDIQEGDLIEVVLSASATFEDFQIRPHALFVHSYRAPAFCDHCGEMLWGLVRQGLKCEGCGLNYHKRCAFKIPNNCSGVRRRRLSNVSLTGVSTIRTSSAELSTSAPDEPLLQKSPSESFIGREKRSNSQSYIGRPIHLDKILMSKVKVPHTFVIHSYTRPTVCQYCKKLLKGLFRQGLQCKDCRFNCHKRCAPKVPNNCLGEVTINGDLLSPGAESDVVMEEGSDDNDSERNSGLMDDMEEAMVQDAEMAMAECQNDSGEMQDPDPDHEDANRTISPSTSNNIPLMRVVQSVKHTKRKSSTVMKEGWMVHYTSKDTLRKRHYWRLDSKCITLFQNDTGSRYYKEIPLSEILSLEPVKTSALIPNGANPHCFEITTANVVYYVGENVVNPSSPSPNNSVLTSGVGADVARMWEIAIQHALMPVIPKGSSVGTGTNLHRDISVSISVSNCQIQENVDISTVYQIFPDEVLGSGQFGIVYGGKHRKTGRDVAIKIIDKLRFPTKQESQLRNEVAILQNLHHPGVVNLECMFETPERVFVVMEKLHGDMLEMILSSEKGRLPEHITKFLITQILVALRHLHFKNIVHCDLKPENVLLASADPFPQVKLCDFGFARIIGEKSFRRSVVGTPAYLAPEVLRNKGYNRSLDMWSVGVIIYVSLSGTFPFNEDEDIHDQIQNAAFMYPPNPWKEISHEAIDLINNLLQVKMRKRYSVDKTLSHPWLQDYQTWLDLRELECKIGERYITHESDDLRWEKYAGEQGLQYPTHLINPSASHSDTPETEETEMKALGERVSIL

[15] = molecular target: Ribosomal protein S6 kinase beta-1 (Homo sapiens) (UniProt P23443); assay: Inhibition of S6K1 (unknown origin) at 1 uM relative to control; procedure, shortened: as §1
[16] = molecular target: Homeodomain-interacting protein kinase 2 (Homo sapiens) (UniProt Q9H2X6); assay: Inhibition of HIPK2 (unknown origin) at 1 uM relative to control; procedure, shortened: as §3
[17] = molecular target: Tyrosine-protein kinase CSK (Homo sapiens) (UniProt P41240); assay: Inhibition of CSK (unknown origin) at 1 uM relative to control; procedure, shortened: as §3

Sequence of MAP kinase-interacting serine/threonine-protein kinase 2 (Homo sapiens) (Q9HBH9 whole entry, looked up): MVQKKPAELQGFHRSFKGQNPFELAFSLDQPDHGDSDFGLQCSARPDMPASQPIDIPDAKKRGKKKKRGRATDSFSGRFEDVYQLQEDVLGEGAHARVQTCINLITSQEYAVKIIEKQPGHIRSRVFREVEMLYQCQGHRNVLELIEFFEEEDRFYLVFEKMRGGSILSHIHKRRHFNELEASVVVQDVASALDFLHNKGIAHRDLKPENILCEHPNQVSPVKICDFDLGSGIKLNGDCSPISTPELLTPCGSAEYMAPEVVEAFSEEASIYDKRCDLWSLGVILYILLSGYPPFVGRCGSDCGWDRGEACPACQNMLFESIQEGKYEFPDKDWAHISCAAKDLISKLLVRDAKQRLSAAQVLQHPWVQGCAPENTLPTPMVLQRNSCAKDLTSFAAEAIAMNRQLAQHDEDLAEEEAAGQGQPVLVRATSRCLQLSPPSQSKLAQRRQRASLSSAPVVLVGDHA
Sequence of Serine/threonine-protein kinase Nek6 (Homo sapiens) (Q9HC98 whole entry): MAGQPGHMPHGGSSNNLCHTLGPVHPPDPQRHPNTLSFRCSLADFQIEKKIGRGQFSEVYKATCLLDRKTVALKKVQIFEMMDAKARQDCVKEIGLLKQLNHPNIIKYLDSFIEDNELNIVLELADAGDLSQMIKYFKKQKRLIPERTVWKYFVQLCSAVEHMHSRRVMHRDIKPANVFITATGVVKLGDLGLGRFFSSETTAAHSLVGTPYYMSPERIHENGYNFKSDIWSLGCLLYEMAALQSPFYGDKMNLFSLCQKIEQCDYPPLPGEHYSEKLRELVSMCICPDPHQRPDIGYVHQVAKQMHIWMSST
Sequence of MAP/microtubule affinity-regulating kinase 3 (Homo sapiens) (P27448 whole entry, looked up): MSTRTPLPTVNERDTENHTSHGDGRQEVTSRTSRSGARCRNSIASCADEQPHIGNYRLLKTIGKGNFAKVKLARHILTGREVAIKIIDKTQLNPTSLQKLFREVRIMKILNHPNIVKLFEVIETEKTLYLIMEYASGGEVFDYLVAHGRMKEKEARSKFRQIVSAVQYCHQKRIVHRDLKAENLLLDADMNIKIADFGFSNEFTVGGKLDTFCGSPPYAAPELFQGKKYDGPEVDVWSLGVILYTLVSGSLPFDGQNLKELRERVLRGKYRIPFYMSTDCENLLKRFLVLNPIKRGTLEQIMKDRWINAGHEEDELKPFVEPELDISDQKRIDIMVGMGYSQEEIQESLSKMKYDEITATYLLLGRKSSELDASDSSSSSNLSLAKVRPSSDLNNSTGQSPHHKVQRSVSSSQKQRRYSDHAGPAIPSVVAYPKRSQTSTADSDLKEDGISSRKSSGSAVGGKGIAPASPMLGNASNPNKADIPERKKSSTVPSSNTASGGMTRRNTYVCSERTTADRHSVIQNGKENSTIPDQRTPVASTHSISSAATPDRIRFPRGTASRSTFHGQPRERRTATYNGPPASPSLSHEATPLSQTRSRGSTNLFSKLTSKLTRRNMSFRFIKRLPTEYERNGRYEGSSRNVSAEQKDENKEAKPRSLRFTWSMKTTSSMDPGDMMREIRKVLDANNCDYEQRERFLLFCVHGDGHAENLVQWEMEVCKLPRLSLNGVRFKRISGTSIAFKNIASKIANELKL
Sequence of Mitogen-activated protein kinase 14 (Homo sapiens) (Q16539 whole entry): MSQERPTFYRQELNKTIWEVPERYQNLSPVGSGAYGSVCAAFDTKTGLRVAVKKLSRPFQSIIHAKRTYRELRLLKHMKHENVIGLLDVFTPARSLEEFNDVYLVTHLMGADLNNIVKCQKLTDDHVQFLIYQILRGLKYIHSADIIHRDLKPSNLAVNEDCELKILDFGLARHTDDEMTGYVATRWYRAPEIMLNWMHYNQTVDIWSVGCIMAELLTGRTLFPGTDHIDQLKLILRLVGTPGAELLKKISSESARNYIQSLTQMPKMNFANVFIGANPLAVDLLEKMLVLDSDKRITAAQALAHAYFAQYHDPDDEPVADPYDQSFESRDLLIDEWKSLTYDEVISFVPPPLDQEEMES
Sequence of Insulin-like growth factor 1 receptor (Homo sapiens) (P08069 31-736 limits assumed): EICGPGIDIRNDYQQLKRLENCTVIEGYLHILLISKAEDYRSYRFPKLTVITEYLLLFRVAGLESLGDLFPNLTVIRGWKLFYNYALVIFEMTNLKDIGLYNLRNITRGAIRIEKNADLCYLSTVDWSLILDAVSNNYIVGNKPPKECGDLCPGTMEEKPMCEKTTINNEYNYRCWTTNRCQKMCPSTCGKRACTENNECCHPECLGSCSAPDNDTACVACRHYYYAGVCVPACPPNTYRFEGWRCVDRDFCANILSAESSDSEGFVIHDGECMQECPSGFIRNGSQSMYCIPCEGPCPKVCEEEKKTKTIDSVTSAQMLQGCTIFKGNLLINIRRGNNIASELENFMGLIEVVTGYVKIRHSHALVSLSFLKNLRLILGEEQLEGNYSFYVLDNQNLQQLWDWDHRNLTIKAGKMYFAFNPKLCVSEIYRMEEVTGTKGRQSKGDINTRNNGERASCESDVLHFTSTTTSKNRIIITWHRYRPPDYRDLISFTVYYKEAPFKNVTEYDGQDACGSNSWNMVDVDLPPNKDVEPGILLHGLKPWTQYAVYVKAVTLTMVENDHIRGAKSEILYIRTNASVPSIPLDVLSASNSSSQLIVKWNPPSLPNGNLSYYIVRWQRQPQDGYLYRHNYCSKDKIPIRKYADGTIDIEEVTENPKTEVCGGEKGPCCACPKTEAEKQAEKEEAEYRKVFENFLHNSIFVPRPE
Sequence of Insulin-like growth factor 1 receptor (Homo sapiens) (P08069 741-1367 limits assumed): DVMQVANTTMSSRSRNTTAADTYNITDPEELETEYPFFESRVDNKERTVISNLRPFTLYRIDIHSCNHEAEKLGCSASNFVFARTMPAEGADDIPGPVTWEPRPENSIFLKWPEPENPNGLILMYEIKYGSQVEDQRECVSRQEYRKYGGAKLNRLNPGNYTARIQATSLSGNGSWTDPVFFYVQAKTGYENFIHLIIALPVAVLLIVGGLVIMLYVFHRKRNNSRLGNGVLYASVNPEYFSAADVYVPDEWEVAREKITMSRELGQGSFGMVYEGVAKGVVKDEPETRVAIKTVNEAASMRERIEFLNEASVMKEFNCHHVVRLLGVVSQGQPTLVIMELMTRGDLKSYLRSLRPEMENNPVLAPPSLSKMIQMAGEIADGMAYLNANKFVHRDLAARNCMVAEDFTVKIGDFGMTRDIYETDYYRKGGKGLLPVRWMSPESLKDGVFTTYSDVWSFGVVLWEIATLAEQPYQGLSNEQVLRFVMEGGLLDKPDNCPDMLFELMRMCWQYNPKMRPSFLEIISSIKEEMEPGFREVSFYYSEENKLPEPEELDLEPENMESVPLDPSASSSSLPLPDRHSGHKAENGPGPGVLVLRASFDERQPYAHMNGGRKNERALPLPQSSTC
Sequence of Ribosomal protein S6 kinase beta-1 (Homo sapiens) (P23443 whole entry, looked up): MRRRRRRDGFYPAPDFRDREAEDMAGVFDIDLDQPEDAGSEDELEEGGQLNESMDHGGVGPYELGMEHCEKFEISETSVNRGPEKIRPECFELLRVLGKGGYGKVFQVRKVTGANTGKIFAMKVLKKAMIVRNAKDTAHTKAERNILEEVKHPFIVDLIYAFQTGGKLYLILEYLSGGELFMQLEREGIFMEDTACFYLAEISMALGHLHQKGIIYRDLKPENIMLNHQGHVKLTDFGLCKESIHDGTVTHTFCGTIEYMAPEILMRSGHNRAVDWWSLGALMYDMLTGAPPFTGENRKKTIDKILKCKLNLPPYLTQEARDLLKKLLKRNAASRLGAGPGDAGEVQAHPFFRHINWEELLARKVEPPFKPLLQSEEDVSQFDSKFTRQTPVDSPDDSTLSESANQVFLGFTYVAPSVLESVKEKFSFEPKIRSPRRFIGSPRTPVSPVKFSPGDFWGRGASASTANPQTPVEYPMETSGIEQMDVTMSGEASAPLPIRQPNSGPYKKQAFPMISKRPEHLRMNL
Sequence of 3-phosphoinositide-dependent protein kinase 1 (Homo sapiens) (O15530 whole entry, looked up): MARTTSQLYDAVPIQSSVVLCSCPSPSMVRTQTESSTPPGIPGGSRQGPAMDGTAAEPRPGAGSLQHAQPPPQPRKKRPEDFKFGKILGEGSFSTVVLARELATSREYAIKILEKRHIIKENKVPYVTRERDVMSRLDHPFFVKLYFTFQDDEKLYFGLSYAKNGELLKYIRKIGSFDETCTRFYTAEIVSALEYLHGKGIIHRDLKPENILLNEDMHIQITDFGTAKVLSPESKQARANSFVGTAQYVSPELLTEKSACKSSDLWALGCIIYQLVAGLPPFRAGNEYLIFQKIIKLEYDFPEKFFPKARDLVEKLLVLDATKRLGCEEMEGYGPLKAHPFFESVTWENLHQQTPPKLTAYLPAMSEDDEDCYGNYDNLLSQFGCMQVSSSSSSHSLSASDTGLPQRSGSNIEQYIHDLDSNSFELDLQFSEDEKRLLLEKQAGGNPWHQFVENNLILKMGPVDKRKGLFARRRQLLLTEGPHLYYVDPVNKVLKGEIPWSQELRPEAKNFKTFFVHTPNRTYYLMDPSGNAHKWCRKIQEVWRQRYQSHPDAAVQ
Sequence of Serine/threonine-protein kinase PLK1 (Homo sapiens) (P53350 whole entry): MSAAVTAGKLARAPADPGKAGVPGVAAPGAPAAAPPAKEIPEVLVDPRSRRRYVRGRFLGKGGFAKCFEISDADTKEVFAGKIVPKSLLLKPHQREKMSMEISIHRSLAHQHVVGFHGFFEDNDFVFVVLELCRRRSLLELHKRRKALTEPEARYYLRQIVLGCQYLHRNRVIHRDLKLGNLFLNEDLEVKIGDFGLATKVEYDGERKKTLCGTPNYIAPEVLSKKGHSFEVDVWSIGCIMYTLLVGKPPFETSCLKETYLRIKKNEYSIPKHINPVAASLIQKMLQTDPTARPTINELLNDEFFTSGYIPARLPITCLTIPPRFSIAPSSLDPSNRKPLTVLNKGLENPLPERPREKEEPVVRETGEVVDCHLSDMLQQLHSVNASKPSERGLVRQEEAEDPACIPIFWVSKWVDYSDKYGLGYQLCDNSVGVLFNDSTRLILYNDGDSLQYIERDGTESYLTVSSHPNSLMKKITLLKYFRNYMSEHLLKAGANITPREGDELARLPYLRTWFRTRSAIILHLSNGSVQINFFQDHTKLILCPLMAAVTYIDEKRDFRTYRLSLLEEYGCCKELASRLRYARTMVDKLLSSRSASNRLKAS

| SMILES | inhibition [1] [%] | inhibition [2] [%] | inhibition [3] [%] | inhibition [4] [%] | inhibition [5] [%] | inhibition [6] [%] | inhibition [7] [%] | inhibition [8] [%] | inhibition [9] [%] | inhibition [10] [%] | inhibition [11] [%] | inhibition [12] [%] | inhibition [13] [%] | inhibition [14] [%] | inhibition [15] [%] | inhibition [16] [%] | inhibition [17] [%] |
| --- | --- | --- | --- | --- | --- | --- | --- | --- | --- | --- | --- | --- | --- | --- | --- | --- | --- |
| Cc1n[nH]c2ccnc(Nc3ccc4ncsc4c3)c12 | 0 | 0 | 36 | – | – | – | – | – | – | – | – | – | – | – | – | – | – |
| Cc1n[nH]c2ccnc(OC3CCCCC3)c12 | 16 | 0 | 46 | 4 | 37 | 76 | – | – | – | – | – | – | – | – | – | – | – |
| c1cc(-c2n[nH]c3ccnc(OC4CCOCC4)c23)cc(N2CCOCC2)n1 | – | – | – | – | – | – | 0 | 11 | 0 | 0 | 0 | 0 | 0 | 7 | 0 | 6 | 0 |
| Cc1n[nH]c2ccnc(Nc3ccccc3F)c12 | 0 | 10 | 46 | 12 | 24 | 67 | – | – | – | – | – | – | – | – | – | – | – |
| Cc1n[nH]c2ccnc(NC3CCCCC3)c12 | 17 | 9 | 34 | 13 | 8 | 43 | – | – | – | – | – | – | – | – | – | – | – |
| CC(C)n1cc(-c2n[nH]c3ccnc(OC4CCOCC4)c23)cn1 | – | – | – | – | – | – | 0 | 40 | 5 | 0 | 38 | 0 | 0 | 41 | 16 | 9 | 0 |
